Screening data: PubChem BioAssay, several laboratories
This is a sample that favours compounds with a hit; in the whole collection about 1.4% have one here.
TPT1 inh – C. albicans TPT1 enzyme inhibition | AID 1962 | recombinant caTPT1, FP RNA substrate dephosphorylation | 300,000 compounds, 0.81% hits | inhibition, % at 5 µM;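 active = inhibition above the mean of all tested compounds plus 3 SD, set per screening campaign, cut at about 24% in these data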;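 also: plate controls were DMSO alone for no effect and ferristatin control at 100 nM for full effect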
CSN deneddyl inh – CSN deneddylation inhibition; Q92905; Purified CSN, SCF-Nedd8-OG deneddylation, fluorescence polarization; inhibition, % at 12.5 µM; 360,000 compounds, 0.38% hits;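 active = pattern-corrected inhibition above about 35%, with an unprinted fluorescence ratio check between 0.5 and 1.5, limit read from the data, passing the limit was not always enough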;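 also: 0% = enzyme with substrate and 100% = substrate without enzyme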
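assay system = purified human Csn5 enzyme expressed in HEK293T cells | amount = 0.24 nM enzyme | buffer or medium = Tris/NaCl/DTT buffer, pH 7.5 | reagent = 10 nM SCFSkp2-Nedd8OG | compound = one concentration, 12.5 µM, 0.25% DMSO | times = 90 min reaction at room temperature | signal = FP | read-out basis = % inhibition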
IDE cell activ – boosts human insulin-degrading enzyme activity in HEK cells | P14735 | FAbeta-B cleavage, fluorescence polarization; 0% vehicle, 100% cell-free pure enzyme wells | activation, % at 5.96 µM | 340,000 compounds, 0.073% hits;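 active = activation above the mean of all tested compounds plus 3 SD, set per screening campaign, cut at about 17% in these data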
Target sequence (P14735 whole entry, looked up): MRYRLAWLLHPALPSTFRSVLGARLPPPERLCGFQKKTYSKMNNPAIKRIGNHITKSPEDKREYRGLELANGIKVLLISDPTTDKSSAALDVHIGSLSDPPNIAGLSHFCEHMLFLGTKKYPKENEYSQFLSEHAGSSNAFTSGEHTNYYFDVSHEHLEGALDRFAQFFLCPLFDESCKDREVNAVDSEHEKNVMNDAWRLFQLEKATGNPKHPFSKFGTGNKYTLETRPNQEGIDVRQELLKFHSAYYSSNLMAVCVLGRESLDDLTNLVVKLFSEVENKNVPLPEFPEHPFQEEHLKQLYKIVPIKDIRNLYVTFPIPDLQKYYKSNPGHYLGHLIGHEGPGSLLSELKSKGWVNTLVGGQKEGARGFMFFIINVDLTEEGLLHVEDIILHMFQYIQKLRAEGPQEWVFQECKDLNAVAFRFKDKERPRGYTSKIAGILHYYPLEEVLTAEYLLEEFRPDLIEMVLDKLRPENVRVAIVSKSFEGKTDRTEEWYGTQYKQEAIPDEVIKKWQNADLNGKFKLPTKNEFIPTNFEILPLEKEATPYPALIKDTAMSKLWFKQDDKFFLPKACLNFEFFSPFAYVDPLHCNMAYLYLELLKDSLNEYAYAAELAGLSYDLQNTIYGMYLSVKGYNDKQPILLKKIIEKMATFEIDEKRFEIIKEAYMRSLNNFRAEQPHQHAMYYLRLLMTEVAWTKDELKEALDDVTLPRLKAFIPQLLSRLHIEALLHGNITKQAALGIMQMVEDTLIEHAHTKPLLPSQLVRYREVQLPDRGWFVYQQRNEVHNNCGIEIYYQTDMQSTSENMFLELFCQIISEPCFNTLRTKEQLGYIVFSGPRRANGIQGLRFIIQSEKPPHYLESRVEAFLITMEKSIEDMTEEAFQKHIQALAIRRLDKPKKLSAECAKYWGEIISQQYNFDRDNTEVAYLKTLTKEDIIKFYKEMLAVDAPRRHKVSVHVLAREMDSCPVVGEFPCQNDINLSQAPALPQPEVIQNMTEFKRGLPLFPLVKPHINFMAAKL
IDE inh – inhibits human insulin-degrading enzyme in HEK cells. 320,000 compounds, 0.41% hits. P14735. FAbetaB cleavage, fluorescence polarization. inhibition, % at 5.59 µM;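 active = percent inhibition above the average of all tested compounds plus 3 SD, set per screening campaign, cut at about 16% in these data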;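 also: IDE supplied by intact live HEK cells; FP after avidin binding of uncleaved biotin substrate so inhibition keeps polarization high; 0% = DMSO wells and 100% = 60 µM reference IDE inhibitor Ii1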
HNF4A DNA FP – change in binding of human HNF4 alpha to DNA | P41235 | HNF4a-FITC DNA binding, fluorescence polarization, 1 h | activity change, % at 10 µM | 360,000 compounds, 0.3% hits; in the data active = activity change above about 30%, passing the limit was not always enough
An asterisk follows results filed as active; . = not tested or not shown.

SMILES	TPT1 inh	CSN deneddyl inh	IDE cell activ	IDE inh	HNF4A DNA FP
COc1cc(C(=O)Nc2nnc(-c3sccc3C)s2)cc(OC)c1OC	1	59*	-2	6	7
CCOC(=O)c1ccc2c(c1)n(CC)c(/C=C/N(C)c1ccccc1)[n+]2CC	1	1	2	-3	1
CSC1=NC=C(C#N)C2=NC(c3ccc(Cl)cc3)NN12 (stereo not drawn)	.	1	.	.	-2
Cc1ccc(NC(=O)/C(C#N)=C/c2ccc(C)s2)c(C)c1	-4	70*	-7	0	63
COC(=O)c1ccnc(SCC(=O)c2ccccc2)c1	1	1	-1	-2	-1
CC(C)(C)OC(=O)N1C(=O)[C@](OC(=O)c2ccccc2)(c2ccc(F)cc2)c2ccccc21	.	-3	.	.	2
O=C(NCCC1=CCCCC1)C1CCC(CNc2c(N3CCCC3)c(=O)c2=O)CC1 (stereo not drawn)	2	4	6	-1	29*
Cc1cnc2nc(-c3ccccc3)ccc2c1	.	83*	.	.	4
CN1CCN(C(=O)c2cnc(Cc3c[nH]c4ccccc34)c(I)c2)CC1	.	62*	.	.	7
O=C(NCCc1ccccc1)c1cc(S(=O)(=O)N2CCCCC2)c[nH]1	.	-1	.	.	6
O=c1ccc(-c2ccc(S(=O)(=O)Nc3ccc(F)cc3)s2)n[nH]1	-4	0	-2	4	0
O=C(CN1C(=O)COc2ccc(S(=O)(=O)N3CCCC3)cc21)NCc1ccccn1	-2	1	19*	1	1
Cc1cccc(N2CCN(C(=O)c3[nH]c(C(F)(F)F)nc3-c3ccccc3)CC2)c1C	.	4	.	.	1
Cc1cccc(N=Nc2c(C)c(C#N)c(O)[nH]c2=O)c1	24	28	2	1	4
CN(C)CCCN(C(=O)CCc1ccccc1)c1nc2ccc(Br)cc2s1	-3	-4	29*	-2	0
Cc1ccc(NC(=O)CSc2nc(=O)n(CCN(C)C)c3c2CCCC3)cc1Cl	-3	3	3	0	5
CC(=O)c1ccc(NC(=O)C(C)OC(=O)C2CCN(c3ccc(C(F)(F)F)cn3)CC2)cc1 (stereo not drawn)	1	-4	-4	-10	-3
CC(C)(C)NCC(=O)N/N=C/c1ccc(OCc2ccccc2)cc1	1	-6	-11	16*	0
Cc1[nH]c2ccc(C(=O)N3CCN(c4ccccn4)CC3)cc2c1C	-2	-4	3	0	103*
O=C1NC[C@H](CCCCN2CCN(Cc3ccccc3)C(=O)C2=O)N(Cc2ccccc2)C1=O	.	-5	.	.	-2
CCOC(=O)c1cc2c(=Cc3ccc(N(C)C)cc3)c3ccccc3n2[n+]1C	.	19	-5	.	57*
CC1(C(=O)Nc2ccc3c(c2)OCCO3)CN(S(C)(=O)=O)CC(=O)N1CCc1ccccc1F (stereo not drawn)	.	-5	.	.	0
NC(=O)c1c(N)[nH]c(C(=O)c2ccccc2)c1-c1ccccc1Br	.	108*	.	.	4
CCOC(=O)C1=CCC(c2ccccc2C(F)(F)F)N(S(=O)(=O)c2ccc(C)cc2)C1 (stereo not drawn)	.	2	.	.	0
Cc1cc(OCCn2ccnc2)cc(C)c1Cl	-1	3	1	-2	-1
SMILES	TPT1 inh	CSN deneddyl inh	IDE cell activ	IDE inh	HNF4A DNA FP
CN1[C@@H](Cc2ccccc2)COc2cc(N3CCSCC3)ccc2S1(=O)=O	.	0	.	.	-1
COc1cccc(C(=O)NCCN2CCC(n3c(=O)[nH]c4ccccc43)CC2)c1	.	-4	.	.	3
O=C(CN1CCN(CN2C(=O)NC3(CCCCCC3)C2=O)CC1)Nc1ccc(F)cc1	.	-3	19*	-2	-4
N#C/C(=C\c1cc(Cl)c(OCc2ccc(Cl)cc2)c(Cl)c1)C(N)=O	1	.	.	7	.
Cc1nc(C(F)(F)F)ccc1C(=O)N1CCC1(C)C(=O)NS(=O)(=O)c1ccc2ccccc2c1 (stereo not drawn)	.	-1	.	.	1
C=CCSc1nc2c(c(=O)[nH]c(=O)n2C)n1C(C)C	-1	-1	4	-2	1
Nc1ccc2c(c1)C(=NO)c1cc([N+](=O)[O-])ccc1-2	.	18	-19	.	52*
O=C(CSc1nnc(-c2ccco2)o1)c1ccc[nH]1	6	38*	5	0	-3
CCN=C1SC(C(=O)Nc2ccc(Cl)c(Cl)c2)CC(=O)N1CC (stereo not drawn)	3	79*	6	-6	-1
CCN1/C(=C/C=C2/SC(=Nc3cccc4ncccc34)N(C)C2=O)Sc2ccccc21	.	50*	-18	.	104
Cc1cc(Cl)ccc1OC(C)C(=O)Nc1cnn(CCCC(=O)O)c1 (stereo not drawn)	0	-4	4	1	7
COCCNC(=O)C1(C)CCN(C(=O)c2ccc3ccccc3n2)C1 (stereo not drawn)	.	0	.	.	0
O=C(NCc1cccc(C(F)(F)F)c1)C1C(=O)Nc2ccccc2C(=O)N1C1CCCC1 (stereo not drawn)	.	4	.	.	-1
O=C(COC(=O)/C=C/c1ccc([N+](=O)[O-])cc1)Nc1ccc(F)cc1	.	42*	0	-5	-1
Cn1c(=O)c2c(n(C)c1=O)n(C)c(=O)n2C	.	-8	.	.	6
O=C(Cc1ccccc1)Nc1ccc2c(c1)OC1(CCCC1)O2	.	3	2	2	-3
COc1ccc(NC(=O)CCn2c(=S)[nH]c3ccccc3c2=O)cc1Cl	.	15	.	.	42*
COc1ccc(/C=C(\C#N)C(=O)Nc2cccc3ncccc23)cc1OC	7	5	1	-6	4
CC(/C=C/c1ccc(N(C)C)cc1)=N\N=C1\NC(=O)CC(C(=O)Nc2ccccc2)S1 (stereo not drawn)	19	6	1	10	34*
CC(Oc1ccc(Cl)cc1Cl)C(=O)Nc1ccncc1 (stereo not drawn)	1	48*	3	-3	-4
COc1ccc2c(-c3ccccc3)cc(SCC(=O)NC(N)=O)nc2c1	-2	13	26*	5	1
Cc1ccc(-n2c(O)c(C=Nc3ccccc3-c3n[nH]c(=S)[nH]c3=O)c3ccccc3c2=O)cc1C	.	10	-2	.	-2
O=C(NCc1ccccc1)C(C1CC1)n1c(-c2cccs2)nc2ccccc21 (stereo not drawn)	.	1	.	.	3
Cc1ccc(C(=O)NC(=S)NNC(=O)COc2ccccc2C)cc1	-2	-8	1	2	27*
CN1CCN(c2ccc(CNC(=O)c3ccc4c(c3)OCCO4)cc2)CC1	-6	36*	4	0	0
Cc1ccc2nc(C(C)(C)C)c(Cc3cccc(F)c3)n2c1	.	3	.	.	4
CC1(C)S[C@@H]2[C@H](NC(=O)[C@H](N)c3ccccc3)C(=O)N2[C@H]1C(=O)OC1OC(=O)c2ccccc21 (stereo partly drawn)	-2	0	2	10	-1
CN(C)CCNc1ccc(CO)c2sc3ccc(O)cc3c(=O)c12	.	5	4	.	36*
